The values that follow come from PubChem BioAssay.

Activity calls are given as the source filed them.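 The calls were made as follows, unless noted: active = inhibition at or above 50% at 10 µM; inactive = inhibition below 50%.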

Assay [1] can be described thus: inhibitors of TNFa-induced NFkB p65 translocation, primary screen, imaging, HUVEC, MLSMR starter and 10KST1 sets (AID 438;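 active = inhibition above 20% together with a positive visual image hit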;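 also: compound added about 3h40 before a 20 min TNFalpha stimulation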;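 as to inhibition: signal is the nuclear over cytoplasmic p65 intensity ratio per well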). Conditions: HUVEC TNFa-induced p65 nuclear translocation; cell count: measured here: nuclei count (cytotoxicity indicator), at 2.08 µM; inhibition: at 2 µM, stronger effect = higher value, 0% TNFa-plus-vehicle, 100% no-TNFa wells.
The nature of assay [2]: inhibitors of mutant huntingtin aggregation, primary screen, imaging, exon1htt(103Q)mCFP cells, high-content imaging (AID 483;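 active = visual image review flags a hit and inhibition of aggregation exceeds 20%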;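 also: compound exposure lasted 3 days before fixation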;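 as to nuclei count: percent of the per-plate median nuclei count of sample wells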). The conditions noted are these: exon1htt(103Q)mCFP cell line, aggregate imaging, at 2 µM; inhibition of aggregation: stronger effect = higher value; nuclei count: measured here: cell count, toxicity.
Assay [3] is described as follows: inhibitors of E-selectin induction by TNFa, primary screen, imaging, HUVEC, immunofluorescence, MLSMR starter and 10KST1 sets (AID 487;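 active = visually confirmed hit in the image check and inhibition above 20%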;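 as to inhibition: signal is fraction of cell area covered by stained E-selectin grains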;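 as to nuclei count: 100% = median nuclei count of all wells on the same plate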). The conditions noted are these: HUVEC TNFalpha-induced E-selectin immunofluorescence imaging, at 2 µM; inhibition: stronger effect = higher value; nuclei count: measured here: cell number, toxicity.
In assay [4] the target is Voltage-gated potassium channel subunit beta-2 (Rattus norvegicus) (UniProt P62483). The assay can be described thus: KvBeta enzyme negative modulators, primary screen, biochemical, NADPH fluorescence (AID 622;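 active = fluorescence slope higher than the sample average by over 3 SD, cut at about -0.22 in these data, passing the limit was not always enough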;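 also: slope of raw intensity against log time taken from 70 to 1610 s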). The conditions noted are these: recombinant KvBeta, 4-cyanobenzaldehyde reduction, at 10 µM, stronger effect = higher value.
Assay [5] has the same target. Nature of the assay: KvBeta positive modulators, primary screen, biochemical, NADPH fluorescence (AID 623;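 active = NADPH fluorescence slope more negative than the mean of all samples by about 3 SD, 99.7% confidence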;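 also: fluorescence intensity change per second fitted from 20 to 320 s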). Conditions: Recombinant KvBeta, NADPH fluorescence decrease slope, 10 min; at 10 µM; stronger effect = lower value.
For assay [6], the target named is Muscarinic acetylcholine receptor M4 (Homo sapiens) (UniProt P08173). Nature of the assay: compounds altering M4/GIRK thallium flux, either direction, primary screen, M4 allosteric agonist project, cell-based, HEK293 M4/GIRK, BTC-AM (AID 625;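 active = fluorescence slope after compound addition differing from the mean of all tested samples at 99.7% confidence, mostly higher but some lower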;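 also: thallium influx through GIRK channels coupled to M4 in HEK293 cells with BTC-AM dye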). The conditions noted are these: at 10 µM, actives lie on both sides. The procedure, abridged:
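System: HEK293 cells with M4 receptor and GIRK channels | Incubation: Cells overnight at 37 °C, BTC-AM loading 1 h, reads 2 min total | Technique: Kinetic BTC-AM fluorescence sampled at 1 Hz, 10 s pre-addition baseline | Measure: Post-addition slope, 15–24 s, of baseline-normalized fluorescence | Control set: Carbachol positive, DMSO negative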

Assay [7] is described as follows: inhibitors of Sendai virus-induced IRF3 signaling, primary screen, TLR/RLR signaling modifier project, cell-based, Sendai virus stimulus, luciferase, 10K MLSCN set (AID 602276).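 Also: firefly luciferase from ISG56 promoter only with Renilla not read in this screen; 0% = Sendai virus plus DMSO and 100% = medium plus DMSO without virus.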 The conditions noted are these: HEK293 RL24 IRF3 luciferase reporter, at 10 µM, stronger effect = higher value. Background: Reporter assays use an easily measured gene product as a stand-in for the process of interest.

Assay [8] in a line: inhibitors of poly I:C-induced TLR3 signaling, primary screen, cell-based, poly I:C stimulus, luciferase, 10K MLSCN set (AID 602277;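 active = inhibition of the reporter signal at or above 50%; inactive = inhibition below 50%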). The conditions noted are these: HEK293-TLR3 RL24 IRF3 luciferase reporter, at 10 µM, stronger effect = higher value.

Muscarinic acetylcholine receptor M4 (Homo sapiens), sequence (P08173 whole entry, looked up): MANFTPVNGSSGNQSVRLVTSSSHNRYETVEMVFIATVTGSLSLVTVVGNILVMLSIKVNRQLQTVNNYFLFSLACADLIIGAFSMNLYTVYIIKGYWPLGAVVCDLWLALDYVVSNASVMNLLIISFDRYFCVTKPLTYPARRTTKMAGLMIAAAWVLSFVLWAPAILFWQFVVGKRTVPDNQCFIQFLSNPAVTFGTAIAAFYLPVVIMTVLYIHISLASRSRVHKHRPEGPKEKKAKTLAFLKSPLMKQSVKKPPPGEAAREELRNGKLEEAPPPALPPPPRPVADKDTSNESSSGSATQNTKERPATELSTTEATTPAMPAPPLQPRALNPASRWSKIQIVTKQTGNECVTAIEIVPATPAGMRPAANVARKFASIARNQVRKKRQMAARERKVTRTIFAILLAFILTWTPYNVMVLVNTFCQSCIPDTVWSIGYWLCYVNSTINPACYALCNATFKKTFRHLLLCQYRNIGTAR
Voltage-gated potassium channel subunit beta-2 (Rattus norvegicus), sequence (P62483 whole entry, looked up): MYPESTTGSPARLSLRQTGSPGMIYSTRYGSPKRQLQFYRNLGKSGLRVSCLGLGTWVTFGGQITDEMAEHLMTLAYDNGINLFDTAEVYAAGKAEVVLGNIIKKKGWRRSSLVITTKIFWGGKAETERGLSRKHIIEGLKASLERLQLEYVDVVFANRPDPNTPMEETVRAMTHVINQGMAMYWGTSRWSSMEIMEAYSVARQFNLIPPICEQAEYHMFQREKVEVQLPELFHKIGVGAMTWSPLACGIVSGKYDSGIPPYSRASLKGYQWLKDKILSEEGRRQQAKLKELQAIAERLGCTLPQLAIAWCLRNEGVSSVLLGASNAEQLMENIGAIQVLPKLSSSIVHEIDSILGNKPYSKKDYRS

The inhibition is the change of the read-out against control, counted positive when it falls. For the molecule `Cc1cccn2c(=O)c3cc(C#N)c(=NC(=O)c4cccnc4)n(CC4CCCO4)c3nc12` (configuration not stated), the cell count in assay [1] amounted to 852. Besides, the inhibition in assay [1] was -2.8% (inactive); in assay [3] it was -74.7% (inactive); in assay [7] it was -14.2% (inactive); in assay [8], -0.613% (inactive). For the same molecule, the inhibition of aggregation in assay [2] is -7.5% (inactive). Besides, the nuclei count in assay [2] turned out to be 105%; in assay [3], 107%. The fluorescence slope is -0.0377 (active) in assay [4] and 0.0039 (inactive) in assay [6]. Moreover, the NADPH fluorescence slope in assay [5] is -8.2e-07 (inactive).
`Cc1nc(Nc2nc(=O)c3ccccc3n2C)nc2c(C)cccc12`: in assay [1], the cell count worked out at 594. The inhibition is 5.2% (inactive) in assay [1], -112% (inactive) in assay [3], 14.6% (inactive) in assay [7] and 22.9% (inactive) in assay [8]. Moreover, the inhibition of aggregation in assay [2] was -282% (inactive). Moreover, the nuclei count stood at 73.9% in assay [2] and 156% in assay [3]. Moreover, the results for the fluorescence slope in assay [4] and in assay [6] were -0.348 (inactive) and 0.00486 (inactive), respectively. Besides, the NADPH fluorescence slope in assay [5] is -5e-06 (inactive).
With `CCOC(=O)N1CCN(C(=O)CCc2c(C)nc3c(c(C)nn3-c3ccc(C)c(C)c3)c2C)CC1`, the cell count in assay [1] was 653. The inhibition in assay [1] is 0.9% (inactive); in assay [3] it was -63.4% (inactive); in assay [7] it was 20.5% (inactive); in assay [8] it was 13.8% (inactive). Further, the inhibition of aggregation in assay [2] is -9.9% (inactive). Also, the results for the nuclei count in assay [2] and in assay [3] were 100% and 116%, respectively. The fluorescence slope is -0.594 (inactive) in assay [4] and 0.00541 (inactive) in assay [6]. Further, the NADPH fluorescence slope in assay [5] is 1.1e-05 (inactive).
For the molecule `c1ccc(-c2cn3c4c(sc3n2)CCCC4)cc1`, the cell count in assay [1] turned out to be 789. In addition, the inhibition was -4.8% (inactive) in assay [1], -34.8% (inactive) in assay [3], 5.66% (inactive) in assay [7] and 71.3% (active) in assay [8]. Besides, the inhibition of aggregation in assay [2] was 40% (inactive). Also, the nuclei count in assay [2] is 118%; in assay [3], 116%. Also, the fluorescence slope is -0.493 (inactive) in assay [4] and 0.00593 (inactive) in assay [6]. In addition, in assay [5], the NADPH fluorescence slope is -7.1e-06 (inactive).
Regarding `CC(=O)NC1=NC(=O)/C(=C/N2CCCCC2)S1`, the cell count in assay [1] came out at 391. Moreover, the inhibition is -4.7% (inactive) in assay [1], -11.8% (inactive) in assay [3], 21.1% (inactive) in assay [7] and 16.4% (inactive) in assay [8]. The inhibition of aggregation in assay [2] was 1.3% (inactive). Further, the nuclei count in assay [2] amounted to 105%; in assay [3] it was 103%. In addition, the results for the fluorescence slope in assay [4] and in assay [6] were -0.459 (inactive) and 0.00493 (inactive), respectively. For the same molecule, the NADPH fluorescence slope in assay [5] was -3.8e-05 (inactive).
Take `COc1ccc(OC)c(S(=O)(=O)NCCO)c1`: the cell count in assay [1] was 217. The inhibition in assay [1] is -7.9% (inactive); in assay [3], 33.4% (inactive); in assay [7], 16% (inactive); in assay [8], 24.6% (inactive). Besides, the inhibition of aggregation in assay [2] was 11% (inactive). Further, the nuclei count in assay [2] stood at 112%; in assay [3], 102%. The fluorescence slope is -0.567 (inactive) in assay [4] and 0.00652 (inactive) in assay [6]. For the same molecule, the NADPH fluorescence slope in assay [5] was -2.1e-05 (inactive).
Take `COc1cc(C)nc(OCCNC(=O)COc2ccc(Cl)cc2C)n1`: the cell count in assay [1] was 705. Also, the inhibition in assay [1] was 23.3% (active); in assay [3], -53.9% (inactive); in assay [7], -3.41% (inactive); in assay [8], -6.37% (inactive). The inhibition of aggregation in assay [2] was -16% (inactive). Besides, the figures for the nuclei count in assay [2] and in assay [3] were 109% and 123%, respectively. In addition, the fluorescence slope in assay [4] was -0.499 (inactive); in assay [6], 0.00677 (inactive). In assay [5], the NADPH fluorescence slope was 0.00012 (inactive).
In the case of `O=C(CCCCC(=O)NCc1cccs1)NCc1cccs1`, in assay [1], the cell count turned out to be 681. The inhibition was -12.6% (inactive) in assay [1], 0.6% (inactive) in assay [3], -6.61% (inactive) in assay [7] and 0.312% (inactive) in assay [8]. In addition, the inhibition of aggregation in assay [2] is -3.7% (inactive). The nuclei count in assay [2] stood at 110%; in assay [3] it was 88.9%. The fluorescence slope in assay [4] is -0.571 (inactive); in assay [6] it was 0.00493 (inactive). In addition, the NADPH fluorescence slope in assay [5] is 3.2e-05 (inactive).
As for `Cc1ccccc1NS(=O)(=O)c1ccc(NC(=O)c2ccco2)cc1`, the cell count in assay [1] was 349. In addition, the inhibition in assay [1] was 1.1% (inactive); in assay [3], -24.6% (inactive); in assay [7] it was 15.3% (inactive); in assay [8], 13.6% (inactive). Besides, the inhibition of aggregation in assay [2] was 5.8% (inactive). For the same molecule, the results for the nuclei count in assay [2] and in assay [3] were 94.7% and 119%, respectively. The fluorescence slope is -0.587 (inactive) in assay [4] and 0.00578 (inactive) in assay [6]. For the same molecule, the NADPH fluorescence slope in assay [5] is 1.9e-07 (inactive).
Regarding `COc1ccc(C2c3c(-c4ccccc4O)n[nH]c3C(=O)N2CCc2ccc(OC)c(OC)c2)cc1` (configuration not stated), the cell count in assay [1] came out at 644. Moreover, the inhibition was -22.4% (inactive) in assay [1], -37.6% (inactive) in assay [3], 17.4% (inactive) in assay [7] and 21.5% (inactive) in assay [8]. Moreover, the inhibition of aggregation in assay [2] is 17.2% (inactive). In addition, the nuclei count in assay [2] worked out at 68.1%; in assay [3], 114%. Further, the fluorescence slope is -0.616 (inactive) in assay [4] and 0.00748 (inactive) in assay [6]. For the same molecule, in assay [5], the NADPH fluorescence slope was 5.9e-06 (inactive).
Consider `COCc1cc(C)nc(SCC(=O)Nc2cccc(C)c2C)c1C#N`, for which, in assay [1], the cell count was found to be 578. The inhibition in assay [1] is -25.9% (inactive); in assay [3], -62.6% (inactive); in assay [7], -2.58% (inactive); in assay [8], 38.1% (inactive). In addition, in assay [2], the inhibition of aggregation was -17.5% (inactive). Further, the nuclei count was determined as 98% in assay [2] and 107% in assay [3]. The figures for the fluorescence slope in assay [4] and in assay [6] were -0.432 (inactive) and 0.0109 (inactive), respectively. In assay [5], the NADPH fluorescence slope is 2.4e-05 (inactive).
Turning to `CCS(=O)(=O)c1nc2ccccc2n1CC(=O)N1CCCCC1`, in assay [1], the cell count stood at 507. Besides, the inhibition in assay [1] is 9.7% (inactive); in assay [3], -32.9% (inactive); in assay [7] it was 17.6% (inactive); in assay [8], 27% (inactive). The inhibition of aggregation in assay [2] was -6.2% (inactive). Moreover, the results for the nuclei count in assay [2] and in assay [3] were 89.2% and 99.3%, respectively. For the same molecule, the fluorescence slope was -0.425 (inactive) in assay [4] and 0.00578 (inactive) in assay [6]. Moreover, the NADPH fluorescence slope in assay [5] is -2.1e-05 (inactive).
